Measured values reported in PubChem BioAssay AID651950 (The Scripps Research Institute Molecular Screening Center, 2012).
A number with no mark means an inactive call. Activity calls are given as the source filed them. The rule behind the calls is not given here.

test: Hsp70 transcriptional activators, SAR follow-up, cell-based, HeLa, Hsp70 promoter luciferase, luminescence (AID 651950); details: HeLa hsp70.1pr-luc reporter; at 99 µM (top of the series)
Procedure, shortened: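 Read-out: % activation relative to DMSO and MG132 controls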

Row | Compound | activation
1 | CN(C)c1ccc(/C=C/C=C2C(=O)NC(=O)NC2=O)cc1 | 0.4%
2 | O=C1NC(=O)C(=C/C=C/c2cccnc2)C(=O)N1 | 22.5%
3 | O=C1NC(=O)C(=C/C=C/c2ccco2)C(=O)N1 | -0.7% (active)
4 | O=C1NC(=O)N(Cc2ccccc2)C(=O)/C1=C/C=C/c1ccccc1 | -1.2% (active)
5 | O=C1NC(=O)C(=C/C=C/c2ccc(Cl)cc2)C(=O)N1 | -1.1% (active)
6 | COc1ccc(/C=C/C=C2C(=O)NC(=O)NC2=O)cc1 | -1.7% (active)
7 | C=CCN1C(=O)NC(=O)/C(=C/C=C/c2ccccc2)C1=O | -1.7% (active)
8 | O=C1NC(=O)C(=C/C=C/c2ccc([N+](=O)[O-])cc2)C(=O)N1 | -1.1% (active)
9 | O=C1NC(=O)C(=C/C=C/c2ccc(Br)cc2)C(=O)N1 | -0.8% (active)
